Blank lines part the entries; values can stand above or below the compound they belong to.
Assays:
[1] = target: Aldo-keto reductase family 1 member B1 (Bos taurus) (UniProt P16116); test: In vitro inhibition of aldose reductase in partially purified bovine lens preparation at a concentration of 10e -7M.
Method in brief: (§1)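 Enzyme from bovine lens, partially purified by the cited method with the final chromatographic step omitted. DL-Glyceraldehyde was the substrate. Test compounds were run in duplicate at 1×10⁻⁵, 1×10⁻⁶, 1×10⁻⁷ or 4×10⁻⁸ M. Values are % inhibition of enzymatic activity.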

[2] = target: Aldo-keto reductase family 1 member B1 (Bos taurus) (UniProt P16116); test: In vitro inhibition of aldose reductase in partially purified bovine lens preparation at a concentration of 4*10e -8M.; method in brief: as §1
[3] = test system: Rattus norvegicus; test: In vivo inhibition of galactitol accumulation in the diaphragm of rats fed 20% galactose for 4 day at 102 mg/kg/day dose; format: functional
Method in brief: (§2)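 Male Sprague-Dawley rats (50–70 g) in groups of six were fed chow with 20% (w/w) galactose. Controls received 20% glucose instead. Test compound was mixed into the diet, and dose was calculated from actual food intake. Rats were killed by decapitation after 4 days. Result is % lowering of tissue galactitol versus galactose-fed controls, as the mean of six animals, compared by Dunnett's multiple comparison.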

[4] = test system: Rattus norvegicus; test: In vivo inhibition of galactitol accumulation in the sciatic nerve of rats fed 20% galactose for 4 day at 102 mg/kg/day dose; format: functional; method in brief: as §2
[5] = test system: Rattus norvegicus; test: In vivo inhibition of galactitol accumulation in the diaphragm of rats fed 20% galactose for 4 day at 92 mg/kg/day dose; format: functional; method in brief: as §2
[6] = test system: Rattus norvegicus; test: In vivo inhibition of galactitol accumulation in the sciatic nerve of rats fed 20% galactose for 4 day at 92 mg/kg/day dose; format: functional
[7] = target: Aldo-keto reductase family 1 member B1 (Bos taurus) (UniProt P16116); test: in vitro inhibition of Aldose reductase in partially purified bovine lens preparation at a concentration of 10e-6 M.
[8] = test system: Rattus norvegicus; test: In vivo inhibition of galactitol accumulation in the sciatic nerve of rats fed 20% galactose for 4 day at 96 mg/kg/day dose; NS = No Significant inhibition of polyol accumulation; format: functional, organism-based
[9] = test system: Rattus norvegicus; test: In vivo inhibition of galactitol accumulation in the diaphragm of rats fed 20% galactose for 4 day at 96 mg/kg/day dose; format: functional; method in brief: as §2
[10] = test system: Rattus norvegicus; test: In vivo inhibition of galactitol accumulation in the sciatic nerve of rats fed 20% galactose for 4 day at 88 mg/kg/day dose; NS = No Significant inhibition of polyol accumulation; format: functional, organism-based; method in brief: as §2
[11] = test system: Rattus norvegicus; test: In vivo inhibition of galactitol accumulation in the diaphragm of rats fed 20% galactose for 4 day at 88 mg/kg/day dose; format: functional, organism-based; method in brief: as §2
[12] = test system: Rattus norvegicus; test: In vivo inhibition of galactitol accumulation in the sciatic nerve of rats fed 20% galactose for 4 day at 70 mg/kg/day dose; format: functional; method in brief: as §2
[13] = test system: Rattus norvegicus; test: In vivo inhibition of galactitol accumulation in the diaphragm of rats fed 20% galactose for 4 day at 70 mg/kg/day dose; format: functional; method in brief: as §2
[14] = test system: Rattus norvegicus; test: In vivo inhibition of galactitol accumulation in the diaphragm of rats fed 20% galactose for 4 day at 91 mg/kg/day dose; format: functional; method in brief: as §2
[15] = test system: Rattus norvegicus; test: In vivo inhibition of galactitol accumulation in the sciatic nerve of rats fed 20% galactose for 4 day at 91 mg/kg/day dose; format: functional; method in brief: as §2
[16] = test system: Rattus norvegicus; test: In vivo inhibition of galactitol accumulation in the diaphragm of rats fed 20% galactose for 4 day at 115 mg/kg/day dose; format: functional; method in brief: as §2
[17] = test system: Rattus norvegicus; test: In vivo inhibition of galactitol accumulation in the sciatic nerve of rats fed 20% galactose for 4 day at 115 mg/kg/day dose; format: functional; method in brief: as §2
[18] = target: Aldo-keto reductase family 1 member B1 (Bos taurus) (UniProt P16116); test: In vitro inhibition of aldose reductase in partially purified bovine lens preparation at a concentration of 10e -6M.; method in brief: as §1
[19] = test system: Rattus norvegicus; test: In vivo inhibition of galactitol accumulation in the sciatic nerve of rats fed 20% galactose for 4 day at 95 mg/kg/day dose; NS= No Significant inhibition of polyol accumulation; format: functional, organism-based
[20] = test system: Rattus norvegicus; test: In vivo inhibition of galactitol accumulation in the diaphragm of rats fed 20% galactose for 4 day at 103 mg/kg/day dose; format: functional; method in brief: as §2
[21] = target: Aldo-keto reductase family 1 member B1 (Bos taurus) (UniProt P16116); test: In vitro inhibition of Aldose reductase in partially purified bovine lens preparation at a concentration of 10e -7M.; method in brief: as §1
[22] = target: Aldo-keto reductase family 1 member B1 (Bos taurus) (UniProt P16116); test: In vitro inhibition of Aldose reductase in partially purified bovine lens preparation at a concentration of 4*10e -8M.; method in brief: as §1
[23] = test system: Rattus norvegicus; test: In vivo inhibition of galactitol accumulation in the sciatic nerve of rats fed 20% galactose for 4 day at 98 mg/kg/day dose; NS = No Significant inhibition of polyol accumulation; format: functional, organism-based
[24] = test system: Rattus norvegicus; test: In vivo inhibition of galactitol accumulation in the diaphragm of rats fed 20% galactose for 4 day at 98 mg/Kg/day; NS = No Significant inhibition of polyol accumulation; format: functional, organism-based; method in brief: as §2
[25] = test system: Rattus norvegicus; test: In vivo inhibition of galactitol accumulation in the diaphragm of rats fed 20% galactose for 4 day at 81 mg/kg/day dose; format: functional; method in brief: as §2
[26] = test system: Rattus norvegicus; test: In vivo inhibition of galactitol accumulation in the sciatic nerve of rats fed 20% galactose for 4 day at 96 mg/kg/day dose; format: functional
[27] = target: Aldo-keto reductase family 1 member B1 (Bos taurus) (UniProt P16116); test: In vitro inhibition of aldose reductase in partially purified bovine lens preparation at a concentration of 10e-6 M.; method in brief: as §1
[28] = test system: Rattus norvegicus; test: In vivo inhibition of galactitol accumulation in the sciatic nerve of rats fed 20% galactose for 4 day at 91 mg/kg/day dose; NS = No Significant inhibition of polyol accumulation; format: functional, organism-based; method in brief: as §2
[29] = test system: Rattus norvegicus; test: In vivo inhibition of galactitol accumulation in the diaphragm of rats fed 20% galactose for 4 day at 91 mg/kg/day dose; NS = No Significant inhibition of polyol accumulation; format: functional, organism-based; method in brief: as §2

Compound: O=C(O)Cn1c(=O)c2ccccc2n1Cc1ccc(Br)cc1F
- inhibition [7]: 40%
- Lowering [8]: Not significant
- Lowering [9]: 24%

Compound: Cc1sc2c(c1C)c(=O)n(CC(=O)O)c(=O)n2Cc1ccc(Cl)c(Cl)c1
- inhibition [1]: 79%
- inhibition [2]: 51%
- Lowering [10]: Not significant
- Lowering [11]: Not significant

Compound: O=C(O)Cn1c(=O)c2cc(Cl)ccc2n(Cc2ccc(Br)cc2F)c1=S
- inhibition [1]: 70%
- inhibition [2]: 24%
- Lowering [12]: 39%
- Lowering [13]: 60%

Compound: O=C(O)Cn1c(=O)c2ccccc2n(Cc2ccc(Br)cc2F)c1=O
- inhibition [1]: 71%
- inhibition [2]: 34%
- Lowering [16]: 58%
- Lowering [17]: 54%

Compound: CC(c1ccccc1)n1c(=O)n(CC(=O)O)c(=O)c2cc(Br)ccc21 (stereo not drawn)
- inhibition [18]: 34%
- Lowering [19]: Not significant

Compound: O=C(O)Cn1c(=O)c2ccc(F)cc2n(Cc2ccc(Br)cc2F)c1=O
- inhibition [1]: 74%
- inhibition [2]: 53%
- Lowering [19]: Not significant
- Lowering [20]: 63%

Compound: O=C(O)Cn1c2ccc([N+](=O)[O-])cc2c(=O)n1Cc1ccc(Cl)c(Cl)c1
- inhibition [21]: 41%
- inhibition [22]: 27%
- Lowering [23]: Not significant
- Lowering [24]: Not significant

Compound: O=C(O)CN1Cc2ccccc2N(Cc2ccc(Cl)c(Cl)c2)C1=O
- inhibition [1]: 68%
- inhibition [2]: 41%
- Lowering [19]: Not significant
- Lowering [25]: 38%

Compound: O=C(O)Cn1c(=O)c2cc(Br)ccc2n(Cc2ccc(Br)cc2F)c1=O
- inhibition [21]: 83%
- inhibition [22]: 71%
- Lowering [26]: 60%
- Lowering [9]: 76%

Compound: O=C(O)Cn1c(C(F)(F)F)nc2ccc(Br)cc2c1=O
- inhibition [1]: 23%
- inhibition [27]: 45%
- Lowering [28]: Not significant
- Lowering [29]: Not significant

Further lines, with some results ahead:

- inhibition [1]: 80%
- inhibition [2]: 40%
Compound: Cc1ccc2c(c1)c(=O)n(CC(=O)O)c(=O)n2Cc1ccc(Cl)c(Cl)c1
- Lowering [3]: 76%
- Lowering [4]: 65%

- inhibition [1]: 83%
- inhibition [2]: 47%
Compound: O=C(O)Cn1c(=O)c2cc(Br)ccc2n(Cc2ccc(Cl)c(Cl)c2)c1=O
- Lowering [5]: 78%
- Lowering [6]: 62%

- inhibition [1]: 80%
- inhibition [2]: 51%
Compound: O=C(O)Cn1c(=O)c2cc(Cl)ccc2n(Cc2ccc(Br)cc2F)c1=O
- Lowering [14]: 78%
- Lowering [15]: 47%

- inhibition [1]: 89%
- inhibition [2]: 54%
Compound: O=C(O)Cn1c(=O)n(Cc2ccc(Cl)c(Cl)c2)c(=S)c2cc(Cl)ccc21
- Lowering [12]: 28%
- Lowering [13]: 50%

From ChEMBL document CHEMBL1125678, “Quinazolineacetic acids and related analogues as aldose reductase inhibitors” (J Med Chem, 1991)
